# Assay results reported in ChEMBL document CHEMBL3232989, “First identification of boronic species as novel potential inhibitors of the Staphylococcus aureus NorA efflux pump” (J Med Chem, 2014).
# Legend:
# [1] = Cytotoxicity against human KB cells assessed growth inhibition at 10 uM after 72 hrs by MTS assay; assay type: cell-based; conditions: read-out: GI
# In short: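 KB cells (from NCI) grown in DMEM with 10% FCS, penicillin-streptomycin, fungizone and glutamine, 37 °C, 5% CO2; compounds in DMSO added 24 h after plating (1% DMSO final, controls same). 72 h exposure, then MTS 3 h at 37 °C, absorbance at 490 nm; inhibition = (1 − OD490 treated/OD490 control)×100, triplicate experiments.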
# [2] = target: T1, Quinolone resistance protein NorA (Staphylococcus aureus) (UniProt P0A0J7); test: Inhibition of NorA in fluoroquinolone-resistant Staphylococcus aureus 1199B assessed as potentiation of 4 ug/ml of ciprofloxacin MIC at 100 ug/ml after 24 hrs by microdilution method
# T1 sequence (whole entry): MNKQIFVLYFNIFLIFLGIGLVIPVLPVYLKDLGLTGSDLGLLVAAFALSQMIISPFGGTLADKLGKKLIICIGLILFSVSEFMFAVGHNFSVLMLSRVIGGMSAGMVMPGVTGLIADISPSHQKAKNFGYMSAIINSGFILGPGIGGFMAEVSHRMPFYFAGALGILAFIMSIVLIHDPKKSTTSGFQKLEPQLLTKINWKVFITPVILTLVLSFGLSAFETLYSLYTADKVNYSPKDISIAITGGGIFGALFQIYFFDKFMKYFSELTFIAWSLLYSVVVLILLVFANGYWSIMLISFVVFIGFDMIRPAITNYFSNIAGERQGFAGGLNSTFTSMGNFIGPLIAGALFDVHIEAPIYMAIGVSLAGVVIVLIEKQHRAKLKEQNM
# In short: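 Combination with ciprofloxacin 4 μg/mL (MIC/4) against SA-1199B in MH broth microdilution, 10^6 CFU/mL, 24 h at 37 °C, read at 620 nm and visually. Compounds are first screened at 100 μg/mL; actives are 2-fold serially diluted. MMC4 is the lowest inhibitor concentration giving antibacterial activity with subinhibitory ciprofloxacin. Duplicates.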
# Staphylococcus aureus [3] = test: Toxicity in Staphylococcus aureus ATCC 25923 at 100 ug/ml after 24 hrs by microdilution method; assay type: organism-based
# In short: (§1)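 Single-point screen at 100 μg/mL of compound alone in MH broth microdilution, 10^6 CFU/mL, 24 h at 37 °C. Growth is read at 620 nm and visually, giving percent growth inhibition. Compounds inhibiting more than 90% then go to MIC determination. Duplicates.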
# Staphylococcus aureus [4] = test: Toxicity in fluoroquinolone-resistant Staphylococcus aureus 1199B expressing NorA at 100 ug/ml after 24 hrs by microdilution method; assay type: organism-based; in short: as §1
# Staphylococcus aureus [5] = test: Toxicity in Staphylococcus aureus ATCC 25923 after 24 hrs by microdilution method; assay type: organism-based
# In short: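 Mueller–Hinton broth microdilution; inoculum from frozen culture grown 18 h at 37 °C, 10^6 CFU/mL per well. Compounds (10 mg/mL DMSO stock) in 2-fold serial dilutions, highest 128 mg/L, first screened at 100 μg/mL. MIC = complete growth inhibition after 24 h at 37 °C, read at 620 nm and visually; duplicate; ampicillin control.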
# Staphylococcus aureus [6] = test: Antibacterial activity against Staphylococcus aureus ATCC 25923 after 24 hrs by microdilution method; assay type: functional; conditions: ATCC 25923, 24 h
# In short: (§2)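 Broth microdilution in Mueller–Hinton broth, 10^6 CFU/mL per well from an 18 h 37 °C culture. Compounds come from 10 mg/mL DMSO stocks as 2-fold serial dilutions, top 128 mg/L. Plates run 24 h at 37 °C and are read at 620 nm and visually. MIC is the lowest concentration with complete growth inhibition. Duplicates; 2-fold variance accepted.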
# Staphylococcus aureus [7] = test: Antibacterial activity against fluoroquinolone-resistant Staphylococcus aureus 1199B expressing NorA after 24 hrs by microdilution method; assay type: functional; in short: as §2
# Staphylococcus aureus [8] = test: Toxicity in fluoroquinolone-resistant Staphylococcus aureus 1199B expressing NorA after 24 hrs by microdilution method; assay type: organism-based; conditions: in vitro; in short: as §2
# [9] = tested on: Staphylococcus aureus subsp. aureus RN4220; test: Inhibition of MsrA in macrolide-resistant Staphylococcus aureus RN4220 harboring pUL5054 assessed as potentiation of 4 ug/ml of […] erythromycin MIC after 24 hrs by microdilution method (reference value: […] ug/ml)
smiles,measurement,setting,value
Cn1nccc1B1OC(C)(C)C(C)(C)O1,"inhibition at 72 h, 10 µM",[1],0%
same,Activity,[2],8 µg/mL
same,growth inhibition (GI),Staphylococcus aureus [3],< 90%
same,growth inhibition (GI),Staphylococcus aureus [4],< 90%
same,MIC,Staphylococcus aureus [5],>= 64 ug ml-1
CC[C@H]1OC(=O)[C@H](C)[C@@H](O[C@H]2C[C@@](C)(OC)[C@@H](O)[C@H](C)O2)[C@H](C)[C@@H](O[C@@H]2O[C@H](C)C[C@H](N(C)C)[C@H]2O)[C@](C)(O)C[C@@H](C)C(=O)[C@H](C)[C@@H](O)[C@]1(C)O [ERYTHROMYCIN],MIC,Staphylococcus aureus [6],0.5 µg/mL
same,MIC,Staphylococcus aureus [7],128 µg/mL
CCOc1ccc(B(O)O)cn1,"inhibition at 72 h, 10 µM",[1],0%
same,Activity,[2],4 µg/mL
same,growth inhibition (GI),Staphylococcus aureus [3],< 90%
same,growth inhibition (GI),Staphylococcus aureus [4],< 90%
same,MIC,Staphylococcus aureus [5],>= 64 ug ml-1
OB(O)c1cc(Br)cnc1F,Activity,[2],128 µg/mL
same,MIC,Staphylococcus aureus [8],> 128 µg/mL
same,growth inhibition (GI),Staphylococcus aureus [3],< 90%
same,MIC,Staphylococcus aureus [5],>= 64 ug ml-1
O=Cc1ccc(B(O)O)cc1Cl,"inhibition at 72 h, 10 µM",[1],100%
same,Activity,[2],4 µg/mL
same,MIC,Staphylococcus aureus [8],32 µg/mL
same,Activity,[9],32 µg/mL
same,MIC,Staphylococcus aureus [5],>= 64 ug ml-1
CC(=O)OCc1ccc(B(OC(C)(C)C(C)(C)O)OC(C)(C)C(C)(C)O)cc1,"inhibition at 72 h, 10 µM",[1],6%
same,Activity,[2],4 µg/mL
same,growth inhibition (GI),Staphylococcus aureus [3],< 90%
same,growth inhibition (GI),Staphylococcus aureus [4],< 90%
same,MIC,Staphylococcus aureus [5],>= 64 ug ml-1
O=C(O)c1ccc2ccccc2c1 [BETA-NAPHTOIC ACID],Activity,[2],> 128 µg/mL
same,MIC,Staphylococcus aureus [8],> 128 µg/mL
same,MIC,Staphylococcus aureus [5],>= 64 ug ml-1
Cc1cc(B(O)O)cnc1Cl,"inhibition at 72 h, 10 µM",[1],0%
same,Activity,[2],4 µg/mL
same,MIC,Staphylococcus aureus [8],> 128 µg/mL
same,growth inhibition (GI),Staphylococcus aureus [3],< 90%
same,MIC,Staphylococcus aureus [5],>= 64 ug ml-1
OB(O)c1ccc(OCc2ccccc2)cc1,"inhibition at 72 h, 10 µM",[1],6%
same,Activity,[2],0.5 µg/mL
same,MIC,Staphylococcus aureus [8],> 128 µg/mL
OB(O)c1ccc(Br)cc1,"inhibition at 72 h, 10 µM",[1],0%
same,Activity,[2],2 µg/mL
same,MIC,Staphylococcus aureus [8],> 128 µg/mL
O=C(O)c1cccnc1 [NIACIN],Activity,[2],> 128 µg/mL
same,MIC,Staphylococcus aureus [8],> 128 µg/mL
same,MIC,Staphylococcus aureus [5],>= 64 ug ml-1
CSc1ccc(B(O)O)cn1,"inhibition at 72 h, 10 µM",[1],0%
same,Activity,[2],8 µg/mL
same,growth inhibition (GI),Staphylococcus aureus [3],< 90%
same,growth inhibition (GI),Staphylococcus aureus [4],< 90%
same,MIC,Staphylococcus aureus [5],>= 64 ug ml-1
OB(O)c1ccccc1Oc1ccccc1,"inhibition at 72 h, 10 µM",[1],10%
same,Activity,[2],32 µg/mL
same,MIC,Staphylococcus aureus [8],32 µg/mL
same,Activity,[9],32 µg/mL
COc1ccc(B(O)O)cn1,"inhibition at 72 h, 10 µM",[1],0%
same,Activity,[2],4 µg/mL
same,growth inhibition (GI),Staphylococcus aureus [3],< 90%
same,growth inhibition (GI),Staphylococcus aureus [4],< 90%
same,MIC,Staphylococcus aureus [5],>= 64 ug ml-1
Oc1ccccc1Br,Activity,[2],128 µg/mL
same,MIC,Staphylococcus aureus [8],> 128 µg/mL
same,MIC,Staphylococcus aureus [5],>= 64 ug ml-1
Oc1ccccc1Cl [2-CHLOROPHENOL],Activity,[2],128 µg/mL
same,MIC,Staphylococcus aureus [8],> 128 µg/mL
same,MIC,Staphylococcus aureus [5],>= 64 ug ml-1
OB(O)c1cnc2ccccc2c1,"inhibition at 72 h, 10 µM",[1],0%
same,Activity,[2],4 µg/mL
same,growth inhibition (GI),Staphylococcus aureus [3],< 90%
same,growth inhibition (GI),Staphylococcus aureus [4],< 90%
same,MIC,Staphylococcus aureus [5],>= 64 ug ml-1
Cc1cc(B(O)O)ccc1Cl,"inhibition at 72 h, 10 µM",[1],0%
same,Activity,[2],2 µg/mL
same,MIC,Staphylococcus aureus [8],> 128 µg/mL
OB(O)c1ccc(Cl)cc1,"inhibition at 72 h, 10 µM",[1],0%
same,Activity,[2],1 µg/mL
same,MIC,Staphylococcus aureus [8],64 µg/mL
